Source: publication PMC5014453 (Molecular Therapy. Nucleic Acids, 2016)

Key:
[1] = system: HBV (pUC18-HBV1.3 hydrodynamic injection); experiment: Anti-HBV assay in an acute hepatitis B mouse model; type: in vivo, BALB/c mice; details: acute hepatitis B mice, real-time PCR, n = 5; Tat-PNA-DR 5.05 mg/kg, 3TC 0.5 mg/kg
[2] = system: HBV DNA and RNA in HepG2.2.15 cells; experiment: Southern and northern blot of intracellular HBV DNA and RNA in HepG2.2.15 cells; type: cell-based, Hepatitis B virus; details: southern blot, 48 hours, 3TC 20 μmol/l
Summary of the method: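 HepG2.2.15 cells grown in DMEM with 10% FBS, penicillin and streptomycin at 37 °C, 5% CO2, then exposed to test compound; 3TC control at 20 μmol/l. Total RNA TRIzol-extracted, run on 1.5% formaldehyde agarose gel, HBV RNAs probed with the DIG probe also used for Southern blot; GAPDH DIG probe as internal control.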

[3] = system: HBV proteins in HepG2.2.15 cells; experiment: Western blot of intracellular HBV proteins in HepG2.2.15 cells; type: cell-based, Hepatitis B virus; details: HepG2.2.15 cell lysates, 3TC 20 μmol/l

## Nc1ccn([C@@H]2CS[C@H](CO)O2)c(=O)n1 [3TC, lamivudine]
[1]
  average HBV DNA concentration in serum: 1.2 × 10^4 copies/ml
[2]
  intracellular HBV DNA: clearly inhibited the synthesis of HBV DNA
[3]
  intracellular HBV protein levels (HBsAg, HBV core protein, x protein, RT): did not affect the expression of any HBV viral proteins
